In ChEMBL document CHEMBL5303300, “EUbOPEN Chemogenomics Library - Multiplex” (2023):
Values joined by “and” are separate entries in the source; they are usually repeats but may differ in a detail not shown here. Equal values may be shown once.

Test system: U2OS
Assay: Multiplex assay against U2OS
Assay type: toxicity, cell-based
Conditions: human, number of replicates 2
Summary of the method: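 Four dyes were applied at seeding to live cells: Hoechst33342, BioTracker Green Microtubule Cytoskeleton Dye, MitoTracker Red and Annexin V Alexa Fluor 680. Imaging after compound addition used a CQ1 microscope at 37°C and 5% CO2. CellPathfinder machine-learning gating then sorted cells into Hoechst high-intensity objects or normal cells, normal cells into healthy, pyknosed or fragmented nuclei, and pyknosed cells into mitotic or apoptotic, with tubulin, mitochondrial-mass and membrane-permeability phenotypes given as per cents of healthy-nucleus cells.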

[1] = 12 h, 10 µM, compound concentration 10 uM
[2] = 24 h, 10 µM, compound concentration 10 uM
[3] = 48 h, 10 µM, compound concentration 10 uM
[4] = 12 h, 1 µM, compound concentration 1 uM
[5] = 24 h, 1 µM, compound concentration 1 uM
[6] = 48 h, 1 µM, compound concentration 1 uM

CC(=O)O[C@H]1C(=O)[C@@]2(C)[C@H]([C@H](OC(=O)c3ccccc3)[C@]3(O)C[C@H](OC(=O)[C@H](O)[C@@H](NC(=O)c4ccccc4)c4ccccc4)C(C)=C1C3(C)C)[C@]1(OC(C)=O)CO[C@@H]1C[C@@H]2O [PACLITAXEL]
Population Apoptotic (%) [1]: 75% and 81% and 77%
Population Healthy Nuclei (%) [1]: 47% and 63% and 72% and 76%
Population Hoechst High Intensity Objects (%) [1]: 0%
Population Membrane Permeable-Phenotype (%) [1]: 6% and 3% and 4%
Population Mitochondria Different-Phenotype (%) [1]: 12% and 10% and 16% and 15%
Population Mitotic Cells (%) [1]: 25% and 18% and 22%
Population Normal (%) [1]: 100% and 99%
Population Pyknosed Nuclei (%) [1]: 11% and 18% and 15% and 13%
Population Tubulin-Different-Phenotype (%) [1]: 33% [middle of 4 runs]
Population Apoptotic (%) [2]: 72% and 57% and 74% and 78%
Population Healthy Nuclei (%) [2]: 33% and 55% and 66% and 65%
Population Hoechst High Intensity Objects (%) [2]: 2% and 0%
Population Membrane Permeable-Phenotype (%) [2]: 7% and 3%
Population Mitochondria Different-Phenotype (%) [2]: 27% [middle of 4 runs]
Population Mitotic Cells (%) [2]: 27% and 42% and 26% and 21%
Population Normal (%) [2]: 97% and 100% and 99%
Population Pyknosed Nuclei (%) [2]: 26% and 25% and 20%
Population Tubulin-Different-Phenotype (%) [2]: 21% and 19% and 36%
Population Apoptotic (%) [3]: 77% and 76% and 90% and 93%
Population Healthy Nuclei (%) [3]: 33% and 30% and 56% and 60%
Population Hoechst High Intensity Objects (%) [3]: 0%
Population Mitochondria Different-Phenotype (%) [3]: 38% and 42% and 41%
Population Normal (%) [3]: 100% and 99%
Population Pyknosed Nuclei (%) [3]: 35% and 28% and 32%
Population Tubulin-Different-Phenotype (%) [3]: 33% and 28% and 32% and 41%

CCN1C(=O)N(c2c(F)c(OC)cc(OC)c2F)Cc2cnc3[nH]c(CN4CCOCC4)cc3c21 [PEMIGATINIB]
Population Apoptotic (%) [4]: 83% and 63%
Population Fragmented Nuclei (%) [4]: 7% and 3%
Population Healthy Nuclei (%) [4]: 82% and 90%
Population Hoechst High Intensity Objects (%) [4]: 0%
Population Membrane Permeable-Phenotype (%) [4]: 0% and 1%
Population Mitochondria Different-Phenotype (%) [4]: 0% and 1%
Population Mitotic Cells (%) [4]: 16% and 36%
Population Normal (%) [4]: 100%
Population Pyknosed Nuclei (%) [4]: 9% and 5%
Population Tubulin-Different-Phenotype (%) [4]: 64% and 80%
Population Apoptotic (%) [1]: 33% and 74%
Population Healthy Nuclei (%) [1]: 45% and 78%
Population Hoechst High Intensity Objects (%) [1]: 0%
Population Membrane Permeable-Phenotype (%) [1]: 0% and 5%
Population Mitochondria Different-Phenotype (%) [1]: 0%
Population Mitotic Cells (%) [1]: 66% and 25%
Population Normal (%) [1]: 100%
Population Pyknosed Nuclei (%) [1]: 29% and 15%
Population Tubulin-Different-Phenotype (%) [1]: 64% and 52%
Population Apoptotic (%) [5]: 54% and 90%
Population Fragmented Nuclei (%) [5]: 6% and 2%
Population Healthy Nuclei (%) [5]: 81% and 89%
Population Hoechst High Intensity Objects (%) [5]: 0%
Population Membrane Permeable-Phenotype (%) [5]: 1% and 2%
Population Mitochondria Different-Phenotype (%) [5]: 0% and 2%
Population Normal (%) [5]: 100% and 99%
Population Pyknosed Nuclei (%) [5]: 12% and 7%
Population Tubulin-Different-Phenotype (%) [5]: 66% and 78%
Total Cell Count [5]: 91 and 271
Population Apoptotic (%) [2]: 80% and 78%
Population Fragmented Nuclei (%) [2]: 14% and 6%
Population Healthy Nuclei (%) [2]: 48% and 72%
Population Hoechst High Intensity Objects (%) [2]: 0% and 1%
Population Membrane Permeable-Phenotype (%) [2]: 0% and 5%
Population Mitochondria Different-Phenotype (%) [2]: 0% and 4%
Population Mitotic Cells (%) [2]: 20% and 21%
Population Normal (%) [2]: 100% and 98%
Population Pyknosed Nuclei (%) [2]: 37% and 21%
Population Tubulin-Different-Phenotype (%) [2]: 69% and 56%
Population Apoptotic (%) [6]: 50% and 76%
Population Fragmented Nuclei (%) [6]: 8% and 2%
Population Healthy Nuclei (%) [6]: 80% and 89%
Population Hoechst High Intensity Objects (%) [6]: 0%
Population Membrane Permeable-Phenotype (%) [6]: 0% and 1%
Population Mitochondria Different-Phenotype (%) [6]: 0%
Population Mitotic Cells (%) [6]: 50% and 23%
Population Normal (%) [6]: 100% and 99%
Population Pyknosed Nuclei (%) [6]: 10% and 8%
Population Tubulin-Different-Phenotype (%) [6]: 72% and 82%
Population Apoptotic (%) [3]: 86% and 82%
Population Fragmented Nuclei (%) [3]: 11% and 6%
Population Healthy Nuclei (%) [3]: 25% and 60%
Population Hoechst High Intensity Objects (%) [3]: 0%
Population Membrane Permeable-Phenotype (%) [3]: 0% and 7%
Population Mitochondria Different-Phenotype (%) [3]: 0% and 5%
Population Mitotic Cells (%) [3]: 13% and 17%
Population Normal (%) [3]: 100% and 99%
Population Pyknosed Nuclei (%) [3]: 63% and 33%
Population Tubulin-Different-Phenotype (%) [3]: 44% and 60%

COc1ccc(F)c(F)c1C(=O)c1cnc(NC2CCN(S(C)(=O)=O)CC2)nc1N [RG-547]
Population Apoptotic (%) [4]: 25% and 66%
Population Fragmented Nuclei (%) [4]: 21% and 7%
Population Healthy Nuclei (%) [4]: 68% and 81%
Population Hoechst High Intensity Objects (%) [4]: 0% and 1%
Population Membrane Permeable-Phenotype (%) [4]: 7% and 3%
Population Mitochondria Different-Phenotype (%) [4]: 3% and 2%
Population Mitotic Cells (%) [4]: 75% and 33%
Population Normal (%) [4]: 100% and 98%
Population Pyknosed Nuclei (%) [4]: 10%
Population Tubulin-Different-Phenotype (%) [4]: 69% and 80%
Population Apoptotic (%) [1]: 77% and 70%
Population Fragmented Nuclei (%) [1]: 20% and 12%
Population Healthy Nuclei (%) [1]: 44% and 42%
Population Hoechst High Intensity Objects (%) [1]: 0% and 1%
Population Membrane Permeable-Phenotype (%) [1]: 9% and 14%
Population Mitochondria Different-Phenotype (%) [1]: 0% and 6%
Population Mitotic Cells (%) [1]: 22% and 30%
Population Normal (%) [1]: 100% and 98%
Population Pyknosed Nuclei (%) [1]: 36% and 44%
Population Tubulin-Different-Phenotype (%) [1]: 72% and 57%
Population Apoptotic (%) [5]: 57% and 70%
Population Fragmented Nuclei (%) [5]: 13% and 9%
Population Healthy Nuclei (%) [5]: 66% and 77%
Population Hoechst High Intensity Objects (%) [5]: 0%
Population Membrane Permeable-Phenotype (%) [5]: 4%
Population Mitochondria Different-Phenotype (%) [5]: 4% and 3%
Population Mitotic Cells (%) [5]: 42% and 30%
Population Normal (%) [5]: 100% and 99%
Population Pyknosed Nuclei (%) [5]: 19% and 12%
Population Tubulin-Different-Phenotype (%) [5]: 66% and 79%
Population Apoptotic (%) [2]: 85%
Population Fragmented Nuclei (%) [2]: 15% and 12%
Population Healthy Nuclei (%) [2]: 41% and 32%
Population Hoechst High Intensity Objects (%) [2]: 0% and 2%
Population Membrane Permeable-Phenotype (%) [2]: 21% and 12%
Population Mitochondria Different-Phenotype (%) [2]: 21% and 12%
Population Mitotic Cells (%) [2]: 15% and 14%
Population Normal (%) [2]: 100% and 97%
Population Pyknosed Nuclei (%) [2]: 43% and 54%
Population Tubulin-Different-Phenotype (%) [2]: 68% and 72%
Population Apoptotic (%) [6]: 85%
Population Fragmented Nuclei (%) [6]: 30% and 20%
Population Healthy Nuclei (%) [6]: 39% and 65%
Population Hoechst High Intensity Objects (%) [6]: 0%
Population Membrane Permeable-Phenotype (%) [6]: 11% and 2%
Population Mitochondria Different-Phenotype (%) [6]: 5% and 1%
Population Mitotic Cells (%) [6]: 14%
Population Normal (%) [6]: 100% and 99%
Population Pyknosed Nuclei (%) [6]: 30% and 13%
Population Tubulin-Different-Phenotype (%) [6]: 66% and 75%
Population Apoptotic (%) [3]: 94% and 87%
Population Fragmented Nuclei (%) [3]: 14% and 10%
Population Healthy Nuclei (%) [3]: 11% and 2%
Population Hoechst High Intensity Objects (%) [3]: 5% and 0%
Population Mitotic Cells (%) [3]: 5% and 12%
Population Normal (%) [3]: 94% and 100%
Population Pyknosed Nuclei (%) [3]: 74% and 86%
Population Tubulin-Different-Phenotype (%) [3]: 88% and 100%
